Screening results (PubChem BioAssay)
Rows were chosen to be rich in hits. Some 2.3% of all compounds tested hit in one or more screens of this group.
V1aR counter: activates human V1a receptor in oxytocin agonist counter-screen. P37288. CHO-V1R cells, Fluo-8 calcium fluorescence, agonist mode; 0% DMSO, 100% 3 nM vasopressin. activation, % at 3 µM. 320,000 tested, 0.25% active;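 active = activation above the mean activation of all tested compounds plus 3 SD, per screening run, cut at about 20% in these data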;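 note: signal is peak over basal fluorescence ratio across a 100 second FLIPR read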
Target sequence (P37288 whole entry, looked up): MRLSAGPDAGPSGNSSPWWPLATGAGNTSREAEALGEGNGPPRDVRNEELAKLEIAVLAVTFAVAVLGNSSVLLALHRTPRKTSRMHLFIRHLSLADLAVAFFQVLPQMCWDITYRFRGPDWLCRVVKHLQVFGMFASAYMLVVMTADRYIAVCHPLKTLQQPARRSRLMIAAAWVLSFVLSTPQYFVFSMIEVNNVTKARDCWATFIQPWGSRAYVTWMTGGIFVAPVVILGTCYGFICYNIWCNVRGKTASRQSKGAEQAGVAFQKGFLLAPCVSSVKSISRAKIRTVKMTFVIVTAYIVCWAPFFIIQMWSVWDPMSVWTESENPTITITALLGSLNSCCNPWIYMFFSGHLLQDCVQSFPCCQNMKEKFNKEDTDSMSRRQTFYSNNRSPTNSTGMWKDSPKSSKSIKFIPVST
TAAR1 ag: agonists of human TAAR1 | Q96RJ0 | CHO RD-HGA16 TAAR1, Fluo-8 calcium fluorescence; vehicle wells 0%, saturating PEA agonist 100% | activation, % at 3 µM | 360,000 tested, 0.99% active;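 active = activation above the mean activation of all test compounds in the run plus 3 SD, cut at about 38% in these data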
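Repeats: no replicates (n 1) | Material: CHO-derived RD-HGA16 cells with stable Gα16 and human TAAR1 | Technique: Kinetic Fluo-8 calcium fluorescence | Schedule: 17-24 h seeding, 75 min 37 °C dye, 30 min RT | Evaluation: % activation from peak over basal fluorescence ratio, DMSO-to-PEA scaled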
TAAR1 antagonist: human TAAR1 antagonism; Q96RJ0; CHO RD-HGA16 TAAR1, Fluo-8 calcium fluorescence, antagonist; inhibition, % at 3 µM; 360,000 tested, 1.5% active; AID 624466;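 active = inhibition above a per-plate cutoff, the mean inhibition of test compounds on that plate plus 3 SD, cut at about 49% in these data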;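 note: 0% = DMSO plus EC80 beta-PEA response and 100% = DMSO alone without agonist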
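System: CHO RD-HGA16 cells bearing hTAAR1. Reagent: EC80 β-phenethylamine stimulus. Schedule: seeding 17-24 h prior, 75-min 37 °C, 30-min RT dye loading. Signal: Fluo-8 intracellular calcium dye fluorescence, real-time kinetic reads. Read-out: % inhibition from peak post-agonist over basal fluorescence ratio. Benchmarks: vehicle wells and EC80 agonist wells. Replicates: n of 1.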
OXTR potentiator: human OXTR potentiation. P30559. CHO-OTR cells, Fluo-8 calcium fluorescence, potentiator mode; 0% = oxytocin EC15, 100% = EC100. activation, % at 3 µM. 320,000 tested, 0.061% active. AID 2445;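 active = activation above that plate's cutoff, the mean activation of tested compounds plus 3 SD, cut at about 6.6% in these data, passing the limit was not always enough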;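 note: 100% uses oxytocin at 75 nM as the full agonist control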
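System: human OTR in CHO cells / Also added: sub-maximal oxytocin, roughly EC15 / Control set: EC15 oxytocin low, 75 nM oxytocin high / Schedule: 6 min compound pre-incubation at room temperature, 100 s kinetic read / Compound: single-point 3.0 µM / Replication: singlicate / Technique: Fluo-8 calcium dye fluorescence / Read-out basis: % activation of max/min ratio relative to oxytocin controls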
OXTR ag: activates the human oxytocin receptor. P30559. CHO-OTR cells, Fluo-8 calcium fluorescence; normalized: DMSO 0%, oxytocin 100%. activation, % at 3 µM. 320,000 tested, 0.32% active;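 active = activation above the mean of all tested compounds plus 3 SD, cutoff set per screening run, cut at about 20% in these data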;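 note: peak over basal fluorescence ratio from a 100 s FLIPR kinetic read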
Starred values were filed as active, the others as inactive; / = not tested or not shown.

SMILES	V1aR counter	TAAR1 ag	TAAR1 antagonist	OXTR potentiator	OXTR ag
COc1ccc(/C=N/NC(=O)c2ccoc2C)cc1COc1c(C)cccc1C	3	6	68*	-17	3
CCN(CC)c1ccc(/C=C(/C#N)C(=O)NCc2ccccc2)o1	26*	54*	54*	-11	29*
CC1Sc2ccc(S(=O)(=O)N(C)Cc3ccccc3)cc2NC1=O (stereo not drawn)	7	7	49*	-13	3
CCN(CC)S(=O)(=O)c1ccc2c(c1)nc(CCC(=O)Nc1ccc(N3CCOCC3)cc1)n2C	1	1	-3	-10	0
Cc1ccc(NC(=O)C2(C)CCN2CCc2ccccc2)cc1O (stereo not drawn)	/	6	11	/	/
CC(C)Oc1cc(F)ccc1-c1cc(C(=O)Nc2ccc(C(C)C)cc2)[nH]n1	/	-1	28	/	/
Cc1cc(/C=N/NC(N)=S)c(O)c(/C=N/NC(N)=S)c1	20	50*	9	-1	12
Cc1ccc(C)c(OCCCN2CCc3ccccc3C2)c1	-1	39*	-13	0	0
COc1ccc(C2C=C(c3ccc(Br)s3)Nc3ncnn32)cc1OC (stereo not drawn)	17	/	/	-23	23*
CCOc1cc(/C=C2/SC(=S)N(Cc3ccccc3)C2=O)ccc1O	37*	12	10	-16	26*
CCc1cc2c(nc1CC)CCCN2C	/	4	-3	/	/
COc1cc(C(=O)Nc2nccs2)c(Br)c(OC)c1OC	2	16	51*	-20	1
CCN1C(=O)N/C(=C/c2ccc(C)o2)C1=O	0	5	13	-15	0
COc1ccccc1-c1cccc(-c2nc(C(=O)N3CCCCC3)cc3c2[C@H](CCO)N(S(=O)C(C)(C)C)C3)c1 (stereo partly drawn)	/	15	58*	/	/
CC[C@H](NC(=O)[C@@H](Cc1ccccc1)NC(=O)[C@H]1O[C@@H](n2ccc(=O)[nH]c2=O)[C@H](O)[C@@H]1O)c1ccccc1	/	0	3	/	/
CCCNC(=O)c1cc2c(c(-c3cccc(-c4ccc(F)cc4)c3)n1)[C@@H](CCO)N(S(=O)C(C)(C)C)C2 (stereo partly drawn)	/	12	49*	/	/
COc1cccc(C#Cc2ccc3c(c2)O[C@@H](CN(C)C(=O)c2ccccn2)[C@@H](C)CN([C@H](C)CO)S3(=O)=O)c1	/	7	49*	/	/
CCCCNc1c2c3c(cccc3n(C)c1=O)C(=O)c1ccccc1-2	134*	/	/	-8	134*
COc1ccc(CNC(=O)C(c2ccncc2)N(C(=O)Cc2cccs2)c2cccc(C)c2)cc1 (stereo not drawn)	-1	3	12	-7	-2
CSC1=NC2(CC(c3ccccc3)Oc3cc(O)ccc32)CC(C)(C)N1 (stereo not drawn)	42*	30	7	-21	21*
C[C@H]1Cn2cnc(C(=O)N3CCN(C(=O)OC(C)(C)C)CC3)c2C(=O)N1	/	0	3	/	/
COc1ccc(C2C(C(=O)c3ccccc3)N3c4ccccc4C=CC3C2[N+](=O)[O-])cc1 (stereo not drawn)	/	43*	19	/	/
O=C(NCCc1c[nH]c2ccccc12)c1ccc(F)cc1F	0	0	1	-14	-1
CC(C)(C)OC(=O)N(Cc1ccccc1)Cc1ccc(OCc2cccc(NC(=O)C3CC3)c2)cc1	/	2	53*	/	/
Cc1[nH]c2ccccc2c1/C=C/c1nc2ccccc2c(=O)n1CCO	3	13	51*	-12	2
SMILES	V1aR counter	TAAR1 ag	TAAR1 antagonist	OXTR potentiator	OXTR ag
Cc1c2ccccc2nc2c(F)c(NCCO)c(F)c(F)c12	3	13	26	0	2
CC1(C)CC(CC(=O)Nc2nccs2)(c2ccccc2)CCO1 (stereo not drawn)	1	6	-1	0	1
CN1OC[C@@H]2CN[C@H](c3ccc(-n4ccnc4)cc3)C[C@@H]21	/	3	-25	/	/
O=C1c2ccccc2-c2onc3ccc(NCc4ccco4)c1c23	35*	/	/	-31	58*
COc1cc(/C=C/C(=O)/C=C(O)/C=C/c2ccc(O)c(OC)c2)ccc1O	41*	44*	65*	-10	33*
O=C(N/N=C/C=C\c1ccccc1[N+](=O)[O-])c1cc(-c2ccc3ccccc3c2)n[nH]1	/	2	53*	/	/
C[C@H]1CN([C@@H](C)CO)C(=O)c2cccc(NC(=O)Nc3ccc(C(F)(F)F)cc3)c2O[C@@H]1CN(C)C(=O)Nc1ccc(F)cc1	6	23	56*	-8	6
COc1cccc(CN(C)C(=O)c2cc(-c3ccc(OC)c(OC)c3)nc3ccccc23)c1	/	3	51*	/	/
O=C(NCc1ccco1)c1cccc2c1C(=O)c1ccc(N3CCCC3)cc1S2(=O)=O	6	23	53*	2	7
O=C1CSC(=S)N1/N=C/c1cc(Br)c(O)c(Br)c1	140*	/	/	-16	158*
O=S(=O)(c1cccc(-c2csc(N/N=C/c3ccco3)n2)c1)N1CCOCC1	1	12	60*	0	0
COc1ccc(OC)c(S(=O)(=O)N(C)CC(=O)N2CCc3ccccc3C2)c1	0	45*	13	-7	0
COc1ccc(CNC(=O)C2CCN(c3cc(C(=O)Nc4cccc(OC)c4)ccn3)CC2)cc1	3	3	49*	-10	1
Nc1[nH]c(C(=O)c2ccccc2)c(-c2cccc3ccccc23)c1C(=O)c1cccs1	/	-1	-7	/	/
Cc1ccc(C(=O)N2N=C(c3cccc(NS(C)(=O)=O)c3)CC2c2cccs2)cc1 (stereo not drawn)	4	11	51*	-9	2
COc1cc(N2CCC(O)CC2)ccc1Nc1cc(Nc2ccccc2S(=O)(=O)C(C)C)c2cc[nH]c2n1	/	9	28	/	/
CC1(C)SC(=S)N(/N=C/c2ccccc2)C1N(O)C(=O)Nc1ccc([N+](=O)[O-])cc1 (stereo not drawn)	8	44*	-6	-23	12
CC1(C)CC(=O)C=C(C2CC2)C1=O	/	6	-20	/	/
C=CCCC1CN(Cc2ccc(OC)cc2)S(=O)(=O)c2c(F)cccc2O1 (stereo not drawn)	/	1	18	/	/
C[C@H](CO)N1C[C@H](C)[C@H](CN(C)C(=O)Nc2ccc3c(c2)OCO3)OCc2cnnn2CCCC1=O	/	0	-19	/	/
CCOc1ccc(OCCOCCN2CCc3ccccc3C2)cc1	0	33	-13	1	0
Nc1ncnc(Nc2ccccn2)c1[N+](=O)[O-]	-1	6	-14	-14	0
